System: HEK-293T
Experiment: Multiplex assay against HEK293T;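 for Population Tubulin-Different-Phenotype (%): share of the cells with healthy nuclei that show this phenotype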
Format: toxicity, cell-based
Conditions: human
Summary of the method: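 Live cells were stained at seeding with Hoechst33342, BioTracker Green Microtubule Cytoskeleton Dye, MitoTracker Red and Annexin V Alexa Fluor 680, then imaged on a CQ1 microscope at 37°C and 5% CO2 after compound addition. CellPathfinder machine-learning gating split cells into Hoechst high-intensity objects or normal cells. Normal cells were split into healthy, pyknosed or fragmented nuclei, and pyknosed cells into mitotic or apoptotic. Tubulin, mitochondrial-mass and membrane-permeability phenotypes are per cents of healthy-nucleus cells.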

[1] = 12 h, 1 µM, compound concentration 1 uM, replicate 1
[2] = 12 h, 1 µM, compound concentration 1 uM, replicate 2
[3] = 12 h, 10 µM, compound concentration 10 uM, replicate 1
[4] = 12 h, 10 µM, compound concentration 10 uM, replicate 2
[5] = 24 h, 1 µM, compound concentration 1 uM, replicate 1
[6] = 24 h, 1 µM, compound concentration 1 uM, replicate 2
[7] = 24 h, 10 µM, compound concentration 10 uM, replicate 1
[8] = 24 h, 10 µM, compound concentration 10 uM, replicate 2
[9] = 48 h, 1 µM, compound concentration 1 uM, replicate 1
[10] = 48 h, 1 µM, compound concentration 1 uM, replicate 2
[11] = 48 h, 10 µM, compound concentration 10 uM, replicate 1
[12] = 48 h, 10 µM, compound concentration 10 uM, replicate 2

SMILES: O=C(Nc1ccc(Cl)cc1)Nc1cccc(-c2cccc(N3CCCC3)n2)c1
- Population Apoptotic (%) [1]: 51%
- Population Fragmented Nuclei (%) [1]: 10%
- Population Hoechst High Intensity Objects (%) [1]: 12%
- Population Membrane Permeable-Phenotype (%) [1]: 2%
- Population Mitochondria Different-Phenotype (%) [1]: 63%
- Population Mitotic Cells (%) [1]: 48%
- Population Normal (%) [1]: 87%
- Population Pyknosed Nuclei (%) [1]: 45%
- Population Tubulin-Different-Phenotype (%) [1]: 46%
- Population Apoptotic (%) [2]: 17%
- Population Fragmented Nuclei (%) [2]: 5%
- Population Healthy Nuclei (%) [2]: 43%
- Population Hoechst High Intensity Objects (%) [2]: 5%
- Population Membrane Permeable-Phenotype (%) [2]: 16%
- Population Mitochondria Different-Phenotype (%) [2]: 6%
- Population Mitotic Cells (%) [2]: 82%
- Population Normal (%) [2]: 94%
- Population Pyknosed Nuclei (%) [2]: 51%
- Population Tubulin-Different-Phenotype (%) [2]: 17%
- Population Apoptotic (%) [3]: 85%
- Population Fragmented Nuclei (%) [3]: 31%
- Population Healthy Nuclei (%) [3]: 2%
- Population Hoechst High Intensity Objects (%) [3]: 32%
- Population Membrane Permeable-Phenotype (%) [3]: 66%
- Population Mitochondria Different-Phenotype (%) [3]: 0%
- Population Mitotic Cells (%) [3]: 14%
- Population Normal (%) [3]: 68%
- Population Pyknosed Nuclei (%) [3]: 65%
- Population Tubulin-Different-Phenotype (%) [3]: 33%
- Population Apoptotic (%) [4]: 46%
- Population Fragmented Nuclei (%) [4]: 7%
- Population Healthy Nuclei (%) [4]: 14%
- Population Hoechst High Intensity Objects (%) [4]: 9%
- Population Membrane Permeable-Phenotype (%) [4]: 70%
- Population Mitochondria Different-Phenotype (%) [4]: 10%
- Population Mitotic Cells (%) [4]: 53%
- Population Normal (%) [4]: 90%
- Population Pyknosed Nuclei (%) [4]: 78%
- Population Tubulin-Different-Phenotype (%) [4]: 60%
- Population Apoptotic (%) [5]: 49%
- Population Fragmented Nuclei (%) [5]: 9%
- Population Healthy Nuclei (%) [5]: 47%
- Population Hoechst High Intensity Objects (%) [5]: 11%
- Population Membrane Permeable-Phenotype (%) [5]: 9%
- Population Mitochondria Different-Phenotype (%) [5]: 38%
- Population Mitotic Cells (%) [5]: 50%
- Population Normal (%) [5]: 88%
- Population Pyknosed Nuclei (%) [5]: 43%
- Population Tubulin-Different-Phenotype (%) [5]: 37%
- Population Apoptotic (%) [6]: 9%
- Population Fragmented Nuclei (%) [6]: 8%
- Population Healthy Nuclei (%) [6]: 60%
- Population Hoechst High Intensity Objects (%) [6]: 3%
- Population Membrane Permeable-Phenotype (%) [6]: 24%
- Population Mitochondria Different-Phenotype (%) [6]: 2%
- Population Mitotic Cells (%) [6]: 90%
- Population Normal (%) [6]: 96%
- Population Pyknosed Nuclei (%) [6]: 30%
- Population Tubulin-Different-Phenotype (%) [6]: 28%
- Population Apoptotic (%) [7]: 85%
- Population Fragmented Nuclei (%) [7]: 43%
- Population Healthy Nuclei (%) [7]: 6%
- Population Hoechst High Intensity Objects (%) [7]: 45%
- Population Membrane Permeable-Phenotype (%) [7]: 0%
- Population Mitochondria Different-Phenotype (%) [7]: 50%
- Population Mitotic Cells (%) [7]: 14%
- Population Normal (%) [7]: 54%
- Population Pyknosed Nuclei (%) [7]: 50%
- Population Tubulin-Different-Phenotype (%) [7]: 66%
- Population Apoptotic (%) [8]: 56%
- Population Fragmented Nuclei (%) [8]: 8%
- Population Healthy Nuclei (%) [8]: 14%
- Population Hoechst High Intensity Objects (%) [8]: 30%
- Population Membrane Permeable-Phenotype (%) [8]: 43%
- Population Mitochondria Different-Phenotype (%) [8]: 12%
- Population Mitotic Cells (%) [8]: 43%
- Population Normal (%) [8]: 69%
- Population Pyknosed Nuclei (%) [8]: 76%
- Population Tubulin-Different-Phenotype (%) [8]: 56%
- Population Apoptotic (%) [9]: 47%
- Population Fragmented Nuclei (%) [9]: 11%
- Population Healthy Nuclei (%) [9]: 57%
- Population Hoechst High Intensity Objects (%) [9]: 9%
- Population Membrane Permeable-Phenotype (%) [9]: 5%
- Population Mitochondria Different-Phenotype (%) [9]: 14%
- Population Mitotic Cells (%) [9]: 52%
- Population Normal (%) [9]: 90%
- Population Pyknosed Nuclei (%) [9]: 30%
- Population Tubulin-Different-Phenotype (%) [9]: 38%
- Population Apoptotic (%) [10]: 7%
- Population Fragmented Nuclei (%) [10]: 5%
- Population Healthy Nuclei (%) [10]: 82%
- Population Hoechst High Intensity Objects (%) [10]: 2%
- Population Membrane Permeable-Phenotype (%) [10]: 26%
- Population Mitochondria Different-Phenotype (%) [10]: 0%
- Population Mitotic Cells (%) [10]: 92%
- Population Normal (%) [10]: 97%
- Population Pyknosed Nuclei (%) [10]: 11%
- Population Tubulin-Different-Phenotype (%) [10]: 19%
- Population Apoptotic (%) [11]: 80%
- Population Fragmented Nuclei (%) [11]: 61%
- Population Healthy Nuclei (%) [11]: 7%
- Population Hoechst High Intensity Objects (%) [11]: 40%
- Population Membrane Permeable-Phenotype (%) [11]: 25%
- Population Mitochondria Different-Phenotype (%) [11]: 50%
- Population Mitotic Cells (%) [11]: 19%
- Population Normal (%) [11]: 59%
- Population Pyknosed Nuclei (%) [11]: 30%
- Population Tubulin-Different-Phenotype (%) [11]: 87%
- Population Apoptotic (%) [12]: 52%
- Population Fragmented Nuclei (%) [12]: 22%
- Population Healthy Nuclei (%) [12]: 22%
- Population Hoechst High Intensity Objects (%) [12]: 26%
- Population Membrane Permeable-Phenotype (%) [12]: 72%
- Population Mitochondria Different-Phenotype (%) [12]: 6%
- Population Mitotic Cells (%) [12]: 47%
- Population Normal (%) [12]: 73%
- Population Pyknosed Nuclei (%) [12]: 54%
- Population Tubulin-Different-Phenotype (%) [12]: 79%

SMILES: COc1cccc2cc(-c3nc([C@H]4CC[C@H](C(=O)O)CC4)n4ncnc(N)c34)[nH]c12 [OSI-027]
- Population Apoptotic (%) [1]: 25%
- Population Fragmented Nuclei (%) [1]: 14%
- Population Healthy Nuclei (%) [1]: 55%
- Population Hoechst High Intensity Objects (%) [1]: 16%
- Population Membrane Permeable-Phenotype (%) [1]: 3%
- Population Mitochondria Different-Phenotype (%) [1]: 10%
- Population Mitotic Cells (%) [1]: 74%
- Population Normal (%) [1]: 83%
- Population Pyknosed Nuclei (%) [1]: 29%
- Population Tubulin-Different-Phenotype (%) [1]: 5%
- Total Cell Count [1]: 587
- Population Apoptotic (%) [2]: 9%
- Population Fragmented Nuclei (%) [2]: 6%
- Population Healthy Nuclei (%) [2]: 85%
- Population Hoechst High Intensity Objects (%) [2]: 6%
- Population Membrane Permeable-Phenotype (%) [2]: 2%
- Population Mitochondria Different-Phenotype (%) [2]: 13%
- Population Mitotic Cells (%) [2]: 90%
- Population Normal (%) [2]: 93%
- Population Pyknosed Nuclei (%) [2]: 7%
- Population Tubulin-Different-Phenotype (%) [2]: 10%
- Total Cell Count [2]: 997
- Population Apoptotic (%) [3]: 23%
- Population Fragmented Nuclei (%) [3]: 32%
- Population Healthy Nuclei (%) [3]: 40%
- Population Hoechst High Intensity Objects (%) [3]: 22%
- Population Membrane Permeable-Phenotype (%) [3]: 8%
- Population Mitochondria Different-Phenotype (%) [3]: 2%
- Population Mitotic Cells (%) [3]: 76%
- Population Normal (%) [3]: 77%
- Population Pyknosed Nuclei (%) [3]: 27%
- Population Tubulin-Different-Phenotype (%) [3]: 2%
- Total Cell Count [3]: 379
- Population Apoptotic (%) [4]: 10%
- Population Fragmented Nuclei (%) [4]: 9%
- Population Healthy Nuclei (%) [4]: 85%
- Population Hoechst High Intensity Objects (%) [4]: 5%
- Population Membrane Permeable-Phenotype (%) [4]: 0%
- Population Mitochondria Different-Phenotype (%) [4]: 8%
- Population Mitotic Cells (%) [4]: 89%
- Population Normal (%) [4]: 94%
- Population Pyknosed Nuclei (%) [4]: 5%
- Population Tubulin-Different-Phenotype (%) [4]: 5%
- Total Cell Count [4]: 1068
- Population Apoptotic (%) [5]: 22%
- Population Fragmented Nuclei (%) [5]: 15%
- Population Healthy Nuclei (%) [5]: 60%
- Population Hoechst High Intensity Objects (%) [5]: 19%
- Population Membrane Permeable-Phenotype (%) [5]: 15%
- Population Mitochondria Different-Phenotype (%) [5]: 8%
- Population Mitotic Cells (%) [5]: 77%
- Population Normal (%) [5]: 80%
- Population Pyknosed Nuclei (%) [5]: 24%
- Population Tubulin-Different-Phenotype (%) [5]: 20%
- Total Cell Count [5]: 478
- Population Apoptotic (%) [6]: 4%
- Population Fragmented Nuclei (%) [6]: 7%
- Population Healthy Nuclei (%) [6]: 83%
- Population Hoechst High Intensity Objects (%) [6]: 8%
- Population Membrane Permeable-Phenotype (%) [6]: 6%
- Population Mitochondria Different-Phenotype (%) [6]: 13%
- Population Mitotic Cells (%) [6]: 95%
- Population Normal (%) [6]: 91%
- Population Pyknosed Nuclei (%) [6]: 8%
- Population Tubulin-Different-Phenotype (%) [6]: 37%
- Total Cell Count [6]: 849
- Population Apoptotic (%) [7]: 12%
- Population Fragmented Nuclei (%) [7]: 29%
- Population Healthy Nuclei (%) [7]: 53%
- Population Hoechst High Intensity Objects (%) [7]: 14%
- Population Membrane Permeable-Phenotype (%) [7]: 10%
- Population Mitochondria Different-Phenotype (%) [7]: 3%
- Population Mitotic Cells (%) [7]: 87%
- Population Normal (%) [7]: 85%
- Population Pyknosed Nuclei (%) [7]: 17%
- Population Tubulin-Different-Phenotype (%) [7]: 6%
- Total Cell Count [7]: 371
- Population Apoptotic (%) [8]: 0%
- Population Fragmented Nuclei (%) [8]: 18%
- Population Healthy Nuclei (%) [8]: 78%
- Population Hoechst High Intensity Objects (%) [8]: 5%
- Population Membrane Permeable-Phenotype (%) [8]: 5%
- Population Mitotic Cells (%) [8]: 100%
- Population Normal (%) [8]: 94%
- Population Pyknosed Nuclei (%) [8]: 2%
- Population Tubulin-Different-Phenotype (%) [8]: 10%
- Total Cell Count [8]: 1604

From ChEMBL document CHEMBL4689842, “EUbOPEN Chemogenomics Library wave 1” (2021)
